Laboratory results reported in publication PMC3736319 (Antiviral therapy, 2012).
“Also recorded” adds a separate entry of the source. Read-outs that look alike come from different tables or passages of the source. One block for each compound: values may come before it.

Experiments:
[1] = Steady-state plasma pharmacokinetics of abacavir; type: in vivo, human (HIV-infected subjects); details: for Change in plasma ABC concentrations: in the presence of raltegravir versus ABC alone
[2] = cited from earlier work
[3] = Steady-state intracellular carbovir triphosphate; type: in vivo, human (HIV-infected subjects)
[4] = type: in vivo, human (HIV-infected subjects); details: human, plasma, 400 mg
Method in brief: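 HIV-infected adults on a steady-state nucleoside backbone (600 mg once daily, plus two NRTIs, no tenofovir) were randomized 1:1 to a crossover: boosted protease inhibitor 900/100 mg once daily or integrase inhibitor 400 mg twice daily, 14 days each. On days 15 and 29, after a standardized breakfast, serial plasma was drawn over 24 h (protease inhibitor, booster) or 12 h (integrase inhibitor) and measured by a validated assay. Non-compartmental linear–linear trapezoidal AUC0–24 or AUC0–12.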

[5] = in the presence of darunavir/ritonavir versus ABC alone
[6] = with darunavir/ritonavir versus ABC alone
[7] = with raltegravir versus ABC alone
[8] = PBMC, ABC 600 mg once daily alone, steady state, n=19

- AUC(0-t) ([1]; human, plasma, 600 mg): 13.5 µg·h/mL
- Cmax ([1]; human, plasma, 600 mg): 4.01 µg/mL
- concentration at 24 h ([1]; human, plasma, 600 mg): 0.0043 µg/mL
- Decrease in plasma ABC AUC (exposure) [1, 5]: 27%
- Decrease in plasma ABC Cmax [1, 5]: 22%
- Decrease in plasma ABC Ctrough [1, 5]: 38%
- Change in plasma ABC concentrations [1]: No significant changes
- Change in plasma ABC concentrations ([1]; listed as abacavir): no changes
- Inter-individual variability in ABC Ctrough ([1]; plasma, across study phases): > 87%
- Plasma ABC Ctrough, GMR (90% CI) [1, 6]: 0.62 (0.50, 0.77)
- Plasma ABC Ctrough, GMR (90% CI) [1, 7]: 0.83 (0.62, 1.11)
SMILES: Nc1nc(NC2CC2)c2ncn([C@H]3C=C[C@@H](CO)C3)c2n1 [ABC, abacavir]
- Decrease in ABC plasma exposure ([2]; in combination with boosted atazanavir): 17%
- Decrease in ABC plasma exposure ([2]; in combination with boosted lopinavir): 32%
- Decrease in ABC plasma exposure ([2]; in combination with boosted tipranavir): 40%
- Increase in ABC plasma exposure ([2]; with high doses of ethanol): 41%

- Intracellular CBV-TP Cmax, geometric mean (90% CI) [3, 8]: 329 (298, 450) fmol/million cells
- Intracellular CBV-TP Ctrough, geometric mean (90% CI) [3, 8]: 107 (96, 143) fmol/million cells
- Inter-individual variability in intracellular CBV-TP pharmacokinetic parameters ([3]; during coadministration of ABC and darunavir/ritonavir or raltegravir): > 43%
- Decrease in intracellular CBV-TP Ctrough [3, 5]: 32%
- Decrease in intracellular CBV-TP Ctrough ([3]; in the presence of raltegravir versus ABC alone, not statistically significant): 43%
- Intracellular CBV-TP Ctrough, GMR (90% CI) [3, 6]: 0.68 (0.48, 0.95)
- Intracellular CBV-TP Ctrough, GMR (90% CI) [3, 7]: 0.57 (0.33, 1.00)
SMILES: Nc1nc(=O)c2ncn([C@H]3C=C[C@@H](COP(=O)(O)OP(=O)(O)OP(=O)(O)O)C3)c2[nH]1 [CBV-TP, carbovir 5′-triphosphate]
- Intracellular CBV-TP AUC0–24, geometric mean (90% CI) [3, 8]: 4,459 (4,060, 5,802) fmol•h/million cells
- Change in intracellular CBV-TP Cmax and AUC0–24 [3, 5]: no other significant change; also recorded: not significantly different
- Change in intracellular CBV-TP concentrations ([3]; in the presence of raltegravir versus ABC alone): did not lead to any significant alteration; also recorded: No significant changes

- AUC(0-t) [4]: 2.41 µg·h/mL
SMILES: Cc1nnc(C(=O)NC(C)(C)c2nc(C(=O)NCc3ccc(F)cc3)c(O)c(=O)n2C)o1 [raltegravir]
